Results collected from several papers.
Protocols differ between the studies behind these lines.
Observed: enzyme activity
Action: inhibitor
RET: Proto-oncogene tyrosine-protein kinase receptor Ret (RET, Homo sapiens, UniProt P07949)
RET V804L: Proto-oncogene tyrosine-protein kinase receptor Ret (RET, Homo sapiens, UniProt P07949, V804L)

CC/C(=N\NC(=O)NCc1cccc(O)c1)c1ccc(O)c(C)c1O
inhibition (RET; 0.1 µM): 0.2%

CCCS(=O)(=O)Nc1ccc(F)c(C(=O)c2c[nH]c3ncc(-c4ccc(Cl)cc4)cc23)c1F
inhibition (RET; 1 µM): < 10%

COc1cc2ncnc(Nc3ccc(Oc4ccccc4)c(C)c3C)c2cc1OC
inhibition (Proto-oncogene tyrosine-protein kinase receptor Ret (RET, Homo sapiens, UniProt P07949, Y791F); 1 µM): 31%

COc1cc2nccc(Oc3ccc(NC(=O)c4c5n(n(-c6ccc(F)cc6)c4=O)CCCC5)cc3)c2cc1OC
inhibition (RET; 0.1 µM): 15%

COc1cc2ncnc(Nc3ccc(Oc4ccccc4)cc3C)c2cc1OC
inhibition (RET; 1 µM): 34%

C=CC(=O)Nc1cc(Nc2nccc(Nc3cc(Cl)c(F)cc3C(C)(C)O)n2)c(OC)cc1N1CC[C@@H](N(C)C)C1
inhibition (RET V804L; 1 µM): 8%

COc1cc(-c2cc(-c3ccc(N4CCNCC4)cc3)cnc2N)cc(OC)c1OC
inhibition (RET V804L; 0.1 µM): 2%

CNC(=O)c1cc2c(Oc3ccc(NC(=O)C4(C(=O)Nc5ccc(F)cc5)CC4)cc3)ccnc2cc1OC
inhibition (RET; radiometric; 1 µM): 98%

CNCc1ccc(-c2cc(-c3nc(-c4ccc(S(=O)(=O)C(C)C)cc4)cnc3N)on2)cc1
inhibition (RET; 2 µM): 42%
